Source: ChEMBL document CHEMBL2093137, “WHO-TDR NTD Screening”
≈ marks a conversion by molar mass, not a printed value.

Assays:
[1] = WHO-TDR: Cytotoxicity; format: toxicity, cell-based; details: human, MRC5 cells
Plasmodium falciparum K1 = test: WHO-TDR: Malaria; format: functional, organism-based, Homo sapiens; details: Erythrocyte
Outline: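 Following previously published standard procedures, with a reference drug serving as positive control, compounds were tested on the Plasmodium falciparum K1 strain inside human red blood cells. The 10,000-compound diverse set came from Life Chemicals after filtering for drug-likeness and reactive groups. Potency against the parasite appears as IC50.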

Trypanosoma cruzi = test: WHO-TDR: Chagas disease; format: functional, organism-based, Homo sapiens; details: MRC5
Outline: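 Each IC50 reflects antiparasitic potency against intracellular amastigotes of Trypanosoma cruzi Tulahuen CL2 beta-galactosidase strain. These were cultured in MRC-5SV2 human lung fibroblasts and exposed to a 10,000-compound diverse Life Chemicals library screened according to published standard procedures with a reference drug as positive control.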

[2] = tested on: Trypanosoma brucei brucei; test: WHO-TDR: Human African Trypanosomiasis (HAT); format: functional, organism-based; details: Squib-427
Outline: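 Bloodstream forms of the Trypanosoma brucei Squib 427 strain were tested in a whole-organism screen with a diverse library from Life Chemicals of 10,000 compounds. Before screening, the library was filtered for drug-likeness and for reactive groups. The assay used previously published standard procedures and included reference drugs as positive controls. Potency against the parasite is expressed as IC50.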

Leishmania infantum = test: WHO-TDR: Leishmaniasis; format: functional, organism-based, Mus musculus; details: Macrophage
Outline: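 Following previously published standard procedures, a whole-organism screen was run on Leishmania infantum MHOM/MA(BE)/67 amastigotes within murine peritoneal macrophages, with a reference drug as positive control. The 10,000 compounds tested formed a diverse Life Chemicals library filtered for drug-likeness and reactive groups. Potency against the parasite is reported as IC50.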

Schistosoma mansoni = test: WHO-TDR: Schistosomiasis; format: functional; parameters: concentration or dose not given beside the values
Outline: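 Values are reported as percent inhibition and IC50. They come from a whole-organism screen of a 10,000-compound diverse Life Chemicals library against larval and/or adult worms of Schistosoma mansoni, Puerto Rican strain. The library had been filtered for drug-likeness and reactive groups.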

Onchocerca ochengi = test: WHO-TDR: Onchocerciasis; format: functional; parameters: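 at 12.5 µM on microfilariae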
Outline: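 Values are reported as percent inhibition and as IC50. They come from a whole-organism screen of a 10,000-compound diverse Life Chemicals library against microfilariae of Onchocerca ochengi or Onchocerca lienalis. The screen followed previously published standard procedures, with reference drugs as positive controls.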

Brugia malayi = test: WHO-TDR: Lymphatic Filariasis; format: functional; parameters: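 tested at 10 µM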
Outline: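 Values are percent inhibition and IC50 from a whole-organism screen against Brugia malayi microfilariae. The compounds, 10,000 in all, came from a diverse Life Chemicals library filtered for drug-likeness and reactive groups.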

SMILES | IC50 [1] [µg/mL] | IC50 (Plasmodium falciparum K1) [µg/mL] | IC50 (Trypanosoma cruzi) [µg/mL] | IC50 [2] [µg/mL] | IC50 (Leishmania infantum) [µg/mL] | % Inhibition (Schistosoma mansoni) [%] | % Inhibition (Onchocerca ochengi) [%] | % Inhibition (Brugia malayi) [%]
CC(C)CC(=O)N1CCN(c2ccc(-c3ccccn3)nn2)CC1 | 3.86 (≈ 11.9 µM) | 1.13 (≈ 3.46 µM) | 0.763 (≈ 2.34 µM) | 3.09 (≈ 9.49 µM) | 3.09 (≈ 9.49 µM) | 25 | 100 | 33.33
O=C(NCCNc1ccc(Nc2ccccn2)nn1)Nc1ccc(F)cc1 | > 11 | > 11 | > 11 | 3.66 (≈ 9.95 µM) | > 11 | 0 | 100 | 0
COc1ccc(C(=O)C2C(=O)N(c3ccccc3)N=C2C)c(OC)c1 (stereo unspecified) | > 10.2 | > 10.2 | > 10.2 | > 10.2 | > 10.2 | 0 | 100 | 0
NC(=O)c1ccc(NC(=O)CCCn2nc(-c3ccc(Cl)cc3)ccc2=O)cc1 | > 12.3 | > 12.3 | > 12.3 | > 12.3 | > 12.3 | 16.7 | 100 | 0
COc1cc(OC)cc(C(=O)N2CCN(c3nccn3-c3cccc(Cl)c3)CC2)c1 | > 13.9 | 6.13 (≈ 14.4 µM) | 4.18 (≈ 9.78 µM) | 4.5 (≈ 10.5 µM) | 4.5 (≈ 10.5 µM) | 0 | 100 | 0
O=C(CN1CCN(c2nccn2-c2cccc(Cl)c2)CC1)Nc1ccc(F)cc1F | > 15.1 | 12.6 (≈ 29.2 µM) | 4.67 (≈ 10.8 µM) | 4.79 (≈ 11.1 µM) | 4.9 (≈ 11.4 µM) | 0 | 100 | 0
O=C(CCCn1nc(-c2ccccc2)ccc1=O)N1CCN(c2ccccc2F)CC1 | > 12.6 | > 12.6 | 3.81 (≈ 9.07 µM) | 4.04 (≈ 9.6 µM) | > 12.6 | 25 | 100 | 0
CCn1ccnc1N1CCN(CC(=O)NC2CCCCC2)CC1 | > 11.8 | > 11.8 | > 11.8 | > 11.8 | 0.381 (≈ 1.19 µM) | 0 | 0 | 0
O=C(Nc1ccc(SCC(=O)N2CCc3ccccc32)nn1)c1ccccc1F | > 12.3 | > 12.3 | > 12.3 | > 12.3 | 0.397 (≈ 0.972 µM) | 0 | 0 | 0
O=C(C1CCN(S(=O)(=O)c2cccs2)CC1)N(Cc1cccnc1)c1nc2c(F)cc(F)cc2s1 | > 10.9 | > 16 | 0.535 (≈ 1 µM) | > 16 | > 16 | 0 | 0 | 25
Cc1nnc(NC(=O)CSc2nc(-c3ccccc3)c(N)s2)s1 | > 10.9 | > 10.9 | > 10.9 | > 10.9 | 0.353 (≈ 0.971 µM) | 16.7 | 0 | 33.33
CCc1ccc2nc(N(CCCn3ccnc3)C(=O)/C=C/c3cccs3)sc2c1 | 3.5 (≈ 8.28 µM) | 0.163 (≈ 0.386 µM) | 0.399 (≈ 0.944 µM) | 1 (≈ 2.37 µM) | 4.46 (≈ 10.5 µM) | 0 | 100 | 0
O=C(Nc1ccc(OC(F)(F)F)cc1)c1csc(NS(=O)(=O)c2cccs2)n1 | > 13.5 | > 13.5 | > 13.5 | > 13.5 | > 13.5 | 0 | 100 | 20
CC(C)CC(=O)NCCOc1ccc2nnc(-c3ccccc3)n2n1 | > 10.2 | > 10.2 | > 10.2 | > 10.2 | 0.33 (≈ 0.972 µM) | 16.7 | 0 | 33.33
CS(=O)(=O)N1CCN(c2ccc(-c3ccccn3)nn2)CC1 | > 9.58 | > 9.58 | 0.22 (≈ 0.689 µM) | > 9.58 | > 9.58 | 0 | 0 | 0
O=S(=O)(c1ccc2ccccc2c1)N1CCN(c2ccc(Nc3cccnc3)nn2)CC1 | > 13.4 | > 13.4 | > 13.4 | > 13.4 | 0.434 (≈ 0.972 µM) | 0 | 0 | 0
O=C(CS(=O)(=O)Cc1ccccc1)Nc1cc(Cl)cc(Cl)c1 | > 10.7 | > 10.7 | > 10.7 | > 10.7 | > 10.7 | 0 | 100 | 0
O=C(CSc1ccc(NC(=O)c2cccs2)nn1)c1ccc(Cl)cc1 | 3.14 (≈ 8.05 µM) | > 11.7 | > 11.7 | > 11.7 | > 11.7 | 0 | 100 | 0
COc1ccc2nc(-c3ccc(F)c(NC(=O)Cc4ccccc4)c3)cn2n1 | > 11.3 | > 11.3 | > 11.3 | > 11.3 | 0.366 (≈ 0.972 µM) | 25 | 0 | 0
O=C(c1ccc(F)c(F)c1)N1CCN(c2nccn2-c2cccc(Cl)c2)CC1 | > 13.2 | > 13.2 | 11.4 (≈ 28.2 µM) | 3.83 (≈ 9.51 µM) | 4.27 (≈ 10.6 µM) | 0 | 100 | 0
CS(=O)(=O)N1CCCCC1C(=O)Nc1nc(-c2ccc(F)cc2)cs1 (stereo unspecified) | > 11.5 | > 11.5 | 3.82 (≈ 9.95 µM) | 5.4 (≈ 14.1 µM) | > 11.5 | 0 | 100 | 0
O=C(Cc1csc(SCC(=O)c2ccccc2)n1)NCCC1=CCCCC1 | > 12 | > 12 | 3.65 (≈ 9.11 µM) | 5.07 (≈ 12.6 µM) | > 12 | 33.3 | 100 | 0
